Paper PMC11966289 (ACS Omega, 2025)

Assays:
[1] = system: P. falciparum (W2 strain); experiment: In vitro antiplasmodial activity; type: cell-based; conditions: Plasmodium falciparum, W2, 72 h, read-out: P. falciparum (W2 strain) IC50
Procedure, shortened: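 Infected erythrocytes (2% hematocrit, 2% parasitemia) in RPMI 1640 with 60 μg/mL amikacin and 10% human serum, exposed to serially diluted test compound under 90% N2/5% CO2/5% O2 at 37 °C for 72 h. Parasite LDH measured with Malstat reagent (30 min, room temperature), then NBT/PES (1 h, dark), stopped with 5% acetic acid, absorbance 650 nm. Triplicates; chloroquine/artemisinin and DMSO controls; IC50 from dose–response.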

[2] = In vitro cytotoxicity, Neutral Red assay; type: cell-based; conditions: African green monkey, Vero cells
[3] = system: P. berghei; experiment: In vivo antiplasmodial evaluation in the P. berghei-mouse malaria model; set-up: species or system P. berghei (Swiss Webster Hsd:ND4 mice); conditions: for % Parasitemia suppression day 5 / % Parasitemia suppression day 7 / MST (mean survival time) / cure (mice without parasitemia until day 28) / survival (animals survived on day 28/total): oral gavage, mice; for parasitemia suppression: day not given
[4] = system: P. falciparum (D6 strain); experiment: In vitro antiplasmodial activity; type: cell-based; conditions: Plasmodium falciparum, D6, 72 h, read-out: P. falciparum (D6 strain) IC50
[5] = 33.33 mg/kg dose, oral gavage once daily days 0, 1, 2

## CCN(CC)CCCC(C)Nc1ccnc2cc(Cl)ccc12 (stereo not drawn) [CQ, Chloroquine, reference compound]
[1]
  IC50: 853 nM
[2]
  IC50 at 48 h: > 4.76 µg/mL
[3]; 33.3 mg/kg × 3 days
  % Parasitemia suppression day 5: 100.00%
  % Parasitemia suppression day 7: 100.00%
  MST (mean survival time): 28 days
  cure (mice without parasitemia until day 28): 2/5
  survival (animals survived on day 28/total): 5/5
[4]
  IC50: 60 nM

## CCN1CCN(c2nc(C)cc(N3CCN(CCNc4ccnc5cc(Cl)ccc45)CC3)n2)CC1 [Compound 7e, 7-Chloro-N-(2-(4-(2-(4-ethylpiperazin-1-yl)-6-methylpyrimidin-4-yl)piperazin-1-yl)ethyl)quinolin-4-amine]
[1]
  IC50: 16 nM
[2]
  IC50 at 48 h: > 4.76 µg/mL
[3]; 11.1 mg/kg × 3 days
  % Parasitemia suppression day 5: 94.31%
  % Parasitemia suppression day 7: 41.53%
  MST (mean survival time): 21.4 days
  cure (mice without parasitemia until day 28): 0/5
  survival (animals survived on day 28/total): 2/5
[3]; 33.3 mg/kg × 3 days
  % Parasitemia suppression day 5: 100.00%
  % Parasitemia suppression day 7: 100.00%
  MST (mean survival time): 28 days
  cure (mice without parasitemia until day 28): 5/5
  survival (animals survived on day 28/total): 5/5
[3]; [5]
  parasitemia suppression: 100%
[3]; 100 mg/kg × 3 days
  % Parasitemia suppression day 5: 100.00%
  % Parasitemia suppression day 7: 100.00%
  MST (mean survival time): 28 days
  cure (mice without parasitemia until day 28): 5/5
[4]
  IC50: 21 nM

## Cc1cc(N2CCN(CCCNc3ccnc4cc(Cl)ccc34)CC2)nc(N2CCCC2)n1 [Compound 7i, 7-Chloro-N-(3-(4-(6-methyl-2-(pyrrolidin-1-yl)pyrimidin-4-yl)piperazin-1-yl)propyl) quinolin-4-amine]
[1]
  IC50: 19 nM
[2]
  IC50 at 48 h: > 4.76 µg/mL
[3]; 11.1 mg/kg × 3 days
  % Parasitemia suppression day 5: 100.00%
  % Parasitemia suppression day 7: 100.00%
  MST (mean survival time): 27 days
  cure (mice without parasitemia until day 28): 3/5
  survival (animals survived on day 28/total): 4/5
[3]; 33.3 mg/kg × 3 days
  % Parasitemia suppression day 5: 100.00%
  % Parasitemia suppression day 7: 100.00%
  MST (mean survival time): 28 days
  cure (mice without parasitemia until day 28): 5/5
  survival (animals survived on day 28/total): 5/5
[3]; [5]
  parasitemia suppression: 100%
[3]; 100 mg/kg × 3 days
  % Parasitemia suppression day 5: 100.00%
  % Parasitemia suppression day 7: 100.00%
  MST (mean survival time): 22.8 days
  survival (animals survived on day 28/total): 5/5
[3]; at all doses (11.1, 33.3, and 100.0 mg/kg)
  parasitemia suppression: 100%
[4]
  IC50: 12 nM

## CN1CCN(c2nccc(N3CCN(CCCNc4ccnc5cc(Cl)ccc45)CC3)n2)CC1 [Compound 7q, 7-Chloro-N-(3-(4-(2-(4-methylpiperazin-1-yl)pyrimidin-4-yl)piperazin-1-yl)propyl) quinolin-4-amine]
[1]
  IC50: 17 nM
[2]
  IC50 at 48 h: > 4.76 µg/mL
[4]
  IC50: 14 nM
